Assay results reported in ChEMBL document CHEMBL3526009, “Breast cancer resistance protein (ABCG2) determines distribution of genistein phase II metabolites: reevaluation of the roles of ABCG2 in the disposition of genistein” (Drug Metab Dispos, 2012).

What was measured:
[1] = Drug metabolism in BCRP-/- mouse colon S9 fraction assessed as compound glucuronidation rate at 10 uM by UPLC-MS/MS analysis; format: ADME, tissue-based; details: s9, 10 µM
How it was run: (§1)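 S9 from liver, small intestine or colon of FVB or Bcrp1(−/−) mice, 1 mg/ml protein, with 10 μM genistein in 50 mM potassium phosphate pH 7.4, 0.88 mM MgCl2, 4.4 mM saccharolactone, 0.022 mg/ml alamethicin. Glucuronidation started with 3.5 mM UDPGA; sulfation used 0.1 mM PAPS instead. 37°C, 60 min; n = 4.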

[2] = Elimination rate constant in wild-type FVB mouse at 20 mg/kg, ip; format: ADME, organism-based; parameters: dose 20 mg/kg, route intraperitoneal; details: in vivo
How it was run: (§2)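 Male FVB or Bcrp1(−/−) mice (6–10 weeks), nonsoy chow ≥1 week, fasted 12 h. Single i.p. 20 mg/kg from 2 mg/ml solution in 100 mM sodium bicarbonate–PEG 300 (7:3), pH 10; n = 5. Serial tail blood at 10 time points under isoflurane; whole-blood genistein and conjugates by UPLC-MS/MS; noncompartmental analysis.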

[3] = Cmax in BCRP-/- mouse at 20 mg/kg, ip; format: ADME, organism-based; parameters: dose 20 mg/kg, route intraperitoneal; details: in vivo; how it was run: as §2
[4] = Cmax in BCRP-/- mouse at 8 mg/kg, po; format: ADME, organism-based; parameters: dose 8 mg/kg, route oral; details: in vivo
[5] = AUC (0 to 3 hrs) in wild-type FVB mouse at 50 mg/kg, po; format: ADME, organism-based; parameters: time < 3 hr, dose 50 mg/kg, route oral; details: plasma
[6] = Cmax in BCRP-/- mouse at 50 mg/kg, po; format: ADME, organism-based; parameters: dose 50 mg/kg, route oral; details: in vivo
[7] = organism: Mus musculus; assay: Drug uptake in BCRP-/- mouse small intestine at 10 uM by UPLC-MS/MS analysis; format: ADME, organism-based; details: in vivo
How it was run: (§3)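 In situ perfusion in FVB or Bcrp1(−/−) mice (n = 4): small intestine and colon (8–12 cm each) perfused together with 10 μM genistein in HBSS pH 7.4, 0.191 ml/min, 37°C. After 30-min washout, perfusate sampled at 60, 90, 120, 150 min; runs discarded if water flux >10% per 10 cm. Percent absorbed by UPLC-MS/MS.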

[8] = AUC ( 0 to t) in wild-type FVB mouse at 20 mg/kg, ip; format: ADME, organism-based; parameters: dose 20 mg/kg, route intraperitoneal; details: plasma; how it was run: as §2
[9] = Drug metabolism in BCRP-/- mouse hepatic S9 fraction assessed as compound glucuronidation rate at 10 uM by UPLC-MS/MS analysis; format: ADME, Liver; details: s9, 10 µM; how it was run: as §1
[10] = tested on: Intestine; assay: Drug uptake in wild-type FVB mouse small intestine at 10 uM by UPLC-MS/MS analysis; format: ADME, tissue-based; details: in vivo; how it was run: as §3
[11] = Biliary excretion in BCRP-/- mouse measured after 2.5 hrs post intestinal perfusion by UPLC-MS/MS analysis; format: ADME; details: bile, read-out: Drug excretion
How it was run: (§4)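 Gallbladder bile taken after 2.5 h of simultaneous small intestine/colon perfusion with 10 μM genistein (HBSS pH 7.4, 0.191 ml/min) in FVB or Bcrp1(−/−) mice (n = 4). Bile diluted 20-fold in HBSS, daidzein internal standard in acetonitrile added, dried and reconstituted. Genistein and conjugates quantified by UPLC-MS/MS.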

[12] = tested on: Blood; assay: Drug metabolism in Wistar rat blood at 3.8 uM after 4 hrs by UPLC-MS/MS analysis; format: ADME, tissue-based
How it was run: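 Glucuronide mix (G-7-G plus G-4′-G, 3 μM) with 3.8 μM genistein incubated in fresh Wistar rat blood, 37°C shaking bath up to 4 h; sulfate runs used 0.8 μM sulfates plus 2.2 μM aglycone. Samples at 0, 60, 120, 240 min quenched with acetonitrile/daidzein, analysed by UPLC-MS/MS; 50 mM phosphate buffer pH 7.4 as negative control; n = 3.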

[13] = Half life in BCRP-/- mouse at 2 mg/kg, po; format: ADME, organism-based; parameters: dose 2 mg/kg, route oral; details: in vivo
How it was run: (§5)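 Male wild-type FVB or Bcrp1(−/−) mice (6–10 weeks) on nonsoy chow ≥1 week, fasted 12 h with water, refed at 4 h. Oral gavage of 2 or 20 mg/kg as 4 mg/ml suspension in oral suspending vehicle; n = 5. Tail-snip blood at 10 time points under isoflurane, whole blood by UPLC-MS/MS (MRM); noncompartmental analysis.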

[14] = Half life in wild-type FVB mouse at 20 mg/kg, ip; format: ADME, organism-based; parameters: dose 20 mg/kg, route intraperitoneal; details: in vivo; how it was run: as §2
[15] = Cmax in BCRP-/- mouse at 20 mg/kg, po; format: ADME, organism-based; parameters: dose 20 mg/kg, route oral; details: in vivo; how it was run: as §5
[16] = Drug metabolism in wild-type FVB mouse colon S9 fraction assessed as compound glucuronidation rate at 10 uM by UPLC-MS/MS analysis; format: ADME, tissue-based; details: s9, 10 µM; how it was run: as §1
[17] = AUC (0 to 3 hrs) in BCRP-/- mouse at 50 mg/kg, po; format: ADME, organism-based; parameters: time < 3 hr, dose 50 mg/kg, route oral; details: plasma
[18] = AUC ( 0 to t) in wild-type FVB mouse at 20 mg/kg, po; format: ADME, organism-based; parameters: dose 20 mg/kg, route oral; details: plasma; how it was run: as §5
[19] = Drug metabolism in BCRP-/- mouse small intestine S9 fraction assessed as compound glucuronidation rate at 10 uM by UPLC-MS/MS analysis; format: ADME, tissue-based; details: s9, 10 µM; how it was run: as §1
[20] = Cmax in wild-type FVB mouse at 20 mg/kg, po; format: ADME, organism-based; parameters: dose 20 mg/kg, route oral; details: in vivo; how it was run: as §5
[21] = AUC ( 0 to t) in BCRP-/- mouse at 20 mg/kg, po; format: ADME, organism-based; parameters: dose 20 mg/kg, route oral; details: plasma; how it was run: as §5
[22] = AUC ( 0 to t) in BCRP-/- mouse at 20 mg/kg, ip; format: ADME, organism-based; parameters: dose 20 mg/kg, route intraperitoneal; details: plasma
[23] = AUC ( 0 to t) in wild-type FVB mouse at 2 mg/kg, po; format: ADME, organism-based, Plasma; parameters: dose 2 mg/kg, route oral; how it was run: as §5
[24] = Drug metabolism in BCRP-/- mouse colon S9 fraction assessed as compound sulfation rate at 10 uM by UPLC-MS/MS analysis; format: ADME, tissue-based; details: s9, 10 µM; how it was run: as §1
[25] = Elimination rate constant in BCRP-/- mouse at 2 mg/kg, po; format: ADME, organism-based; parameters: dose 2 mg/kg, route oral; details: in vivo; how it was run: as §5
[26] = Drug metabolism in BCRP-/- mouse small intestine S9 fraction assessed as compound sulfation rate at 10 uM by UPLC-MS/MS analysis; format: ADME, tissue-based; details: s9, 10 µM; how it was run: as §1
[27] = Cmax in wild-type FVB mouse at 2 mg/kg, po; format: ADME, organism-based; parameters: dose 2 mg/kg, route oral; details: in vivo; how it was run: as §5
[28] = Biliary excretion in wild-type FVB mouse measured after 2.5 hrs post intestinal perfusion by UPLC-MS/MS analysis; format: ADME; details: bile, read-out: Drug excretion; how it was run: as §4
[29] = tested on: Mus musculus; assay: Elimination rate constant in BCRP-/- mouse at 20 mg/kg, ip; format: ADME, organism-based; parameters: dose 20 mg/kg, route intraperitoneal; details: in vivo; how it was run: as §2
[30] = Drug recovery in human Caco2 cells at 2 to 10 uM after 4 hrs by UPLC-MS/MS analysis; format: ADME, cell-based; details: Caco-2, read-out: Drug recovery
How it was run: (§6)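 Caco-2 TC7 monolayers on 3 μm polycarbonate inserts, used 19–22 days post-seeding (TEER ≥460 Ω/cm2). Genistein 2 or 10 μM in HBSS pH 7.4 applied apically, ±5 μM Ko143 apically; sampling both sides at 0–4 h hourly with replacement, triplicate. Genistein and four conjugates plus intracellular amounts at 4 h by UPLC-MS/MS; mass balance versus dose added.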

[31] = Drug metabolism in wild-type FVB mouse small intestine S9 fraction assessed as compound glucuronidation rate at 10 uM by UPLC-MS/MS analysis; format: ADME, tissue-based; details: s9, 10 µM; how it was run: as §1
[32] = Drug transport in human Caco2 cells assessed as basolateral excretion of compound at 2 uM after 4 hrs by UPLC-MS/MS analysis in presence of BCRP inhibitor Ko143; format: ADME, cell-based; details: caco-2, 4 h; how it was run: as §6
[33] = Drug metabolism in wild-type FVB mouse hepatic S9 fraction assessed as compound glucuronidation rate at 10 uM by UPLC-MS/MS analysis; format: ADME, Liver; details: s9, 10 µM; how it was run: as §1
[34] = Drug metabolism in wild-type FVB mouse small intestine S9 fraction assessed as compound sulfation rate at 10 uM by UPLC-MS/MS analysis; format: ADME, tissue-based; details: s9, 10 µM; how it was run: as §1
[35] = Cmax in wild-type FVB mouse at 20 mg/kg, ip; format: ADME, organism-based; parameters: dose 20 mg/kg, route intraperitoneal; details: in vivo; how it was run: as §2
[36] = Cmax in BCRP-/- mouse at 2 mg/kg, po; format: ADME, organism-based; parameters: dose 2 mg/kg, route oral; details: in vivo; how it was run: as §5
[37] = Drug metabolism in BCRP-/- mouse hepatic S9 fraction assessed as compound sulfation rate at 10 uM by UPLC-MS/MS analysis; format: ADME, Liver; details: s9, 10 µM; how it was run: as §1
[38] = organism: Mus musculus; assay: Drug uptake in BCRP-/- mouse colon at 10 uM by UPLC-MS/MS analysis; format: ADME, organism-based; details: in vivo; how it was run: as §3
[39] = Drug metabolism in wild-type FVB mouse hepatic S9 fraction assessed as compound sulfation rate at 10 uM by UPLC-MS/MS analysis; format: ADME, Liver; details: s9, 10 µM; how it was run: as §1
[40] = AUC ( 0 to t) in BCRP-/- mouse at 2 mg/kg, po; format: ADME, organism-based; parameters: dose 2 mg/kg, route oral; details: plasma; how it was run: as §5
[41] = tested on: Mus musculus; assay: Half life in BCRP-/- mouse at 20 mg/kg, ip; format: ADME, organism-based; parameters: dose 20 mg/kg, route intraperitoneal; details: in vivo; how it was run: as §2
[42] = tested on: BCRP; assay: Drug recovery in human Caco2 cells at 2 to 10 uM after 4 hrs by UPLC-MS/MS analysis in presence of BCRP inhibitor Ko143; format: ADME, cell-based; details: Caco-2, with Ko143 (BCRP inhibitor, concentration not stated), read-out: Drug recovery; how it was run: as §6
[43] = Drug metabolism in wild-type FVB mouse colon S9 fraction assessed as compound sulfation rate at 10 uM by UPLC-MS/MS analysis; format: ADME, tissue-based; details: s9, 10 µM; how it was run: as §1
[44] = tested on: Colon; assay: Drug uptake in wild-type FVB mouse colon at 10 uM by UPLC-MS/MS analysis; format: ADME, tissue-based; details: in vivo; how it was run: as §3

Drug metabolism [1]: 117 pmol/min/mg | k el [2]: 6.39e-05 s⁻¹ | Cmax [3]: 4420 nM | Cmax [4]: 1100 nM | AUC(0-t) at 3 h [5]: 0.9 µM·h | Cmax [6]: 200 nM | Drug uptake [7]: 74% | AUC(0-t) [8]: 10 µM·h | Drug metabolism [9]: 2737 pmol/min/mg | Drug uptake [10]: 87% | concentration at 2.5 h [11]: 9100 nM | Stability [12]: Stable | half-life [13]: 3.8 h | half-life [14]: 4.8 h | Cmax [15]: 3350 nM | Drug metabolism [16]: 78 pmol/min/mg | AUC(0-t) at 3 h [17]: 5 µM·h | AUC(0-t) [18]: 6.05 µM·h | Drug metabolism [19]: metabolite_not_detected | Cmax [20]: 650 nM | AUC(0-t) [21]: 16.4 µM·h | AUC(0-t) [22]: 11.5 µM·h | AUC(0-t) [23]: 0.36 µM·h | Drug metabolism [24]: 15.2 pmol/min/mg | k el [25]: 7.5e-05 s⁻¹ | Drug metabolism [26]: metabolite_not_detected | Cmax [27]: 100 nM | concentration at 2.5 h [28]: 9900 nM | Kel [29]: 0.52 h⁻¹ | recovery at 4 h, up to 10 µM [30]: 92.3% | Drug metabolism [31]: metabolite_not_detected | Drug transport [32]: Not Active | Drug metabolism [33]: 1299 pmol/min/mg | Drug metabolism [34]: metabolite_not_detected | Cmax [35]: 2680 nM | Cmax [36]: 230 nM | Drug metabolism [37]: 7.9 pmol/min/mg | Drug uptake [38]: 52% | Drug metabolism [39]: 13.3 pmol/min/mg | AUC(0-t) [40]: 0.71 µM·h | t1/2 [41]: 2.8 h | recovery at 4 h, up to 10 µM [42]: 87.8% | Drug metabolism [43]: 26.5 pmol/min/mg | Drug uptake [44]: 46%
SMILES: O=c1c(-c2ccc(O)cc2)coc2cc(O)cc(O)c12 [GENISTEIN]
